Laboratory results as given in ChEMBL document CHEMBL3232709, “Facile synthesis of benzonitrile/nicotinonitrile based s-triazines as new potential antimycobacterial agents” (Eur J Med Chem, 2014).
≈ marks a conversion by molar mass, not a printed value.

Key:
[1] = test system: Mycobacterium tuberculosis; assay: Antimycobacterial activity against Mycobacterium tuberculosis H37Rv assessed as growth inhibition […] by Lowenstein-Jensen agar dilution method; type: functional
Procedure, shortened: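 Test compounds dissolved in DMSO and added to liquid Lowenstein-Jensen medium at 25, 12.5, 6.25, 3.12 and 1.56 dilutions. Medium sterilised by inspissation, then tubes held 37 °C for 24 h. H37Rv (harvested into 0.85% saline) streaked at 5 × 10⁴ bacilli/tube and incubated at 37 °C. Growth checked at 12, 22 and 28 days against medium-only controls. MIC taken as no colonies or <20 colonies.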

Vero = assay: Cytotoxicity against African green monkey Vero cells assessed as cell viability after 72 hrs by MTT assay; type: cell-based; conditions: Chlorocebus sabaeus
[2] = test system: Mycobacterium tuberculosis; assay: Antimycobacterial activity against Mycobacterium tuberculosis H37Rv assessed as growth inhibition at 6.25 ug/ml measured within 10 days by BACTEC MGIT method; type: functional; conditions: 240 h
Procedure, shortened: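 Primary single-concentration screen at 6.25 in MGIT tubes containing modified Middlebrook 7H9 broth. H37Rv inoculum was 10⁴–10⁷ CFU/mL, […]. Incubated at 37 °C in the BACTEC MGIT instrument until positive, read daily from day 2. Fluorescence was judged under UV beside positive control and uninoculated tubes. Result scored as % inhibition.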

Row | SMILES | MIC99 [1] [µg/mL] | IC50 (Vero) [µg/mL] | inhibition at 6.25 µg/mL [2] [%]
1 | CN1CCN(c2nc(Oc3ccc(C#N)cc3)nc(-c3ccc(N4C(=O)CSC4c4ccccc4)cc3)n2)CC1 (configuration not stated) | 200 (≈ 364 µM) |  | 
2 | CN1CCN(c2nc(Oc3ccc(C#N)cc3)nc(-c3ccc(N4C(=O)CSC4c4ccc(Cl)cc4)cc3)n2)CC1 (configuration not stated) | 62.5 (≈ 107 µM) |  | 
3 | CN1CCN(c2nc(Oc3ccc(C#N)cc3)nc(-c3ccc(N4C(=O)CSC4c4ccc(Br)cc4)cc3)n2)CC1 (configuration not stated) | 25 (≈ 39.8 µM) | > 62.5 | 
4 | CN1CCN(c2nc(Oc3ccc(C#N)cc3)nc(-c3ccc(N4C(=O)CSC4c4ccc(F)cc4)cc3)n2)CC1 (configuration not stated) | 100 (≈ 176 µM) |  | 
5 | CN1CCN(c2nc(Oc3ccc(C#N)cc3)nc(-c3ccc(N4C(=O)CSC4c4ccc([N+](=O)[O-])cc4)cc3)n2)CC1 (configuration not stated) | 100 (≈ 168 µM) |  | 
6 | CN1CCN(c2nc(Oc3ccc(C#N)cc3)nc(-c3ccc(N4C(=O)CSC4c4ccc(O)cc4)cc3)n2)CC1 (configuration not stated) | 12.5 (≈ 22.1 µM) | > 62.5 | 99
7 | COc1ccc(C2SCC(=O)N2c2ccc(-c3nc(Oc4ccc(C#N)cc4)nc(N4CCN(C)CC4)n3)cc2)cc1 (configuration not stated) | 25 (≈ 43.1 µM) | > 62.5 | 
8 | CN1CCN(c2nc(Oc3ccc(C#N)cn3)nc(-c3ccc(N4C(=O)CSC4c4ccccc4)cc3)n2)CC1 (configuration not stated) | 125 (≈ 227 µM) |  | 
9 | CN1CCN(c2nc(Oc3ccc(C#N)cn3)nc(-c3ccc(N4C(=O)CSC4c4ccc(Cl)cc4)cc3)n2)CC1 (configuration not stated) | 100 (≈ 171 µM) |  | 
10 | CN1CCN(c2nc(Oc3ccc(C#N)cn3)nc(-c3ccc(N4C(=O)CSC4c4ccc(Br)cc4)cc3)n2)CC1 (configuration not stated) | 62.5 (≈ 99.3 µM) |  | 
11 | CN1CCN(c2nc(Oc3ccc(C#N)cn3)nc(-c3ccc(N4C(=O)CSC4c4ccc(F)cc4)cc3)n2)CC1 (configuration not stated) | 6.25 (≈ 11 µM) | > 62.5 | 99
12 | CN1CCN(c2nc(Oc3ccc(C#N)cn3)nc(-c3ccc(N4C(=O)CSC4c4ccc([N+](=O)[O-])cc4)cc3)n2)CC1 (configuration not stated) | 100 (≈ 168 µM) |  | 
13 | CN1CCN(c2nc(Oc3ccc(C#N)cn3)nc(-c3ccc(N4C(=O)CSC4c4ccc(O)cc4)cc3)n2)CC1 (configuration not stated) | 3.12 (≈ 5.51 µM) | > 62.5 | 99
14 | COc1ccc(C2SCC(=O)N2c2ccc(-c3nc(Oc4ccc(C#N)cn4)nc(N4CCN(C)CC4)n3)cc2)cc1 (configuration not stated) | 6.25 (≈ 10.8 µM) | > 62.5 | 99
15 | CC[C@@H](CO)NCCN[C@@H](CC)CO [ETHAMBUTOL] | 3.12 (≈ 15.3 µM) | > 62.5 | 
16 | NNC(=O)c1ccncc1 [ISONIAZID] | 0.2 (≈ 1.46 µM) | > 62.5 | 
17 | NC(=O)c1cnccn1 [PYRAZINAMIDE] | 6.25 (≈ 50.8 µM) | > 62.5 | 
18 | CO[C@H]1/C=C/O[C@@]2(C)Oc3c(C)c(O)c4c(O)c(c(/C=N/N5CCN(C)CC5)c(O)c4c3C2=O)NC(=O)/C(C)=C\C=C\[C@H](C)[C@H](O)[C@@H](C)[C@@H](O)[C@@H](C)[C@H](OC(C)=O)[C@@H]1C [RIFAMPIN] | 0.25 (≈ 0.304 µM) | > 62.5 | 
